Converted amounts (≈) assume the structure as drawn.
Assays:
Microsporum canis = experiment: In vitro minimum inhibitory concentration (MIC) against isolates of Microsporum canis in Sabouraud's dextrose broth; assay type: functional
Procedure, shortened: (§1)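 Tube broth dilution in Sabouraud's dextrose broth, pH 6.5. Compounds were dissolved in Me₂SO and serially diluted in medium, then incubated at 30 °C. Growth control was read at 48 h for Candida albicans and C. parapsilosis, 72 h for Aspergillus fumigatus, and 7 days for Sporothrix schenckii and the dermatophytes. MIC is the lowest concentration with no macroscopic growth.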

Candida parapsilosis = experiment: In vitro minimum inhibitory concentration (MIC) against isolates of Candida parapsilosis in Sabouraud's dextrose broth; assay type: functional; conditions: Lodderomyces parapsilosis; procedure, shortened: as §1
Epidermophyton floccosum = experiment: In vitro minimum inhibitory concentration (MIC) against isolates of Epidermophyton floccosum in Sabouraud's dextrose broth; assay type: functional; procedure, shortened: as §1
Sporothrix schenckii = experiment: In vitro minimum inhibitory concentration (MIC) against isolates of Sporothrix schenck ii in Sabouraud's dextrose broth; assay type: functional; procedure, shortened: as §1
Trichophyton benhamiae = experiment: In vitro minimum inhibitory concentration (MIC) against isolates of Trichophyton mentagrophytes in Sabouraud's dextrose broth; assay type: functional, Arthroderma benhamiae; procedure, shortened: as §1
Cavia porcellus [1] = experiment: Compound was evaluated in vivo for the activity (% mycological cure) by oral treatment of guinea pig dermatophytosis caused by Trichophyton mentagrophytes. Dose = 10 mg/kg/day; assay type: functional
Procedure, shortened: (§2)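 Guinea pigs, 8–10 per dose, with shorn lumbar backs were inoculated over a 3.5 cm circle with 0.1 mL Sabouraud 2% dextrose broth carrying 10^6 cfu T. mentagrophytes. Compound in miglyol 812 was given as 0.5 mL by stomach tube once daily for 9 days from the inoculation day. One day after the last dose, hairs from lesions were cultured and hair-root regions examined microscopically for fungal growth.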

Aspergillus fumigatus = experiment: In vitro minimum inhibitory concentration (MIC) against isolates of Aspergillus fumigatus in Sabouraud's dextrose broth; assay type: functional; procedure, shortened: as §1
Candida albicans = experiment: In vitro minimum inhibitory concentration (MIC) against isolates of Candida albicans in Sabouraud's dextrose broth; assay type: functional; procedure, shortened: as §1
Cavia porcellus [2] = experiment: Compound was evaluated in vivo for the activity (% mycological cure) by oral treatment of guinea pig dermatophytosis caused by Trichophyton mentagrophytes. Dose =5 mg/kg/day; assay type: functional; procedure, shortened: as §2
Cavia porcellus [3] = experiment: Compound was evaluated in vivo for the activity (% mycological cure) by oral treatment of guinea pig dermatophytosis caused by Trichophyton mentagrophytes. Dose = 150 mg/kg/day; assay type: functional; procedure, shortened: as §2
Cavia porcellus [4] = experiment: Compound was evaluated in vivo for the activity (% mycological cure) by topical treatment of guinea pig dermatophytosis caused by Trichophyton mentagrophytes (0.5% of compound); assay type: functional
Procedure, shortened: (§3)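 Infection model: 8–10 guinea pigs per dose level, lumbar backs shorn, 10^6 cfu T. mentagrophytes in 0.1 mL Sabouraud 2% dextrose broth applied over a 3.5 cm diameter area. Starting 48 h post-inoculation, 0.4 mL compound solution in PEG 400/ethanol 75/25 (v/v) was spread on the lesion once daily for 7 days. Read-out on day 3 after the last treatment: hair cultures checked microscopically for growth at hair roots.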

Cavia porcellus [5] = experiment: Compound was evaluated in vivo for the activity (% mycological cure) by topical treatment of guinea pig dermatophytosis caused by Trichophyton mentagrophytes (0.125% of compound); assay type: functional; procedure, shortened: as §3
Cavia porcellus [6] = experiment: Compound was evaluated in vivo for the activity (% mycological cure) by oral treatment of guinea pig dermatophytosis caused by Trichophyton mentagrophytes. Dose = 37.5 mg/kg/day; assay type: functional; procedure, shortened: as §2
Cavia porcellus [7] = experiment: Compound was evaluated in vivo for the activity (% mycological cure) by oral treatment of guinea pig dermatophytosis caused by Trichophyton mentagrophytes. Dose = 5 mg/kg/day; assay type: functional; procedure, shortened: as §2
Cavia porcellus [8] = experiment: Compound was evaluated in vivo for the activity (% mycological cure) by oral treatment of guinea pig dermatophytosis caused by Trichophyton mentagrophytes. Dose = 75 mg/kg/day; assay type: functional; procedure, shortened: as §2

Structure (SMILES) | MIC (Microsporum canis) [µg/mL] | MIC (Candida parapsilosis) [µg/mL] | MIC (Epidermophyton floccosum) [µg/mL] | MIC (Sporothrix schenckii) [µg/mL] | MIC (Trichophyton benhamiae) [µg/mL] | Activity (Cavia porcellus [1]) [%] | MIC (Aspergillus fumigatus) [µg/mL] | MIC (Candida albicans) [µg/mL] | Activity (Cavia porcellus [2]) [%] | Activity (Cavia porcellus [3]) [%] | Activity (Cavia porcellus [4]) [%] | Activity (Cavia porcellus [5]) [%] | Activity (Cavia porcellus [6]) [%] | Activity (Cavia porcellus [7]) [%] | Activity (Cavia porcellus [8]) [%]
CCCCC#C/C=C\CN(C)Cc1cccc2ccccc12 | 0.2 (≈ 0.686 µM) | 100 (≈ 343 µM) | 100 (≈ 343 µM) | 50 (≈ 172 µM) | 0.2 (≈ 0.686 µM) | – | – | – | – | – | – | – | – | – | –
CCCCC#CC#CCN(C)Cc1cccc2ccccc12 | 0.8 (≈ 2.76 µM) | 100 (≈ 346 µM) | 3.1 (≈ 10.7 µM) | 100 (≈ 346 µM) | 0.2 (≈ 0.691 µM) | – | – | – | – | – | – | – | – | – | –
CCC(C)C#C/C=C/CN(C)Cc1cccc2ccccc12 (configuration not stated) | 0.006 (≈ 0.0206 µM) | 0.4 (≈ 1.37 µM) | 0.006 (≈ 0.0206 µM) | 0.8 (≈ 2.75 µM) | 0.01 (≈ 0.0343 µM) | 75 | 100 (≈ 343 µM) | 100 (≈ 343 µM) | 23 | – | – | – | – | – | –
CCCC/C=C/C=C/CN(C)Cc1cccc2ccccc12 | 0.1 (≈ 0.341 µM) | 1.6 (≈ 5.45 µM) | 0.2 (≈ 0.682 µM) | 3.1 (≈ 10.6 µM) | 0.05 (≈ 0.17 µM) | – | – | – | – | 43 | 69 | 40 | – | – | –
CCCC/C=C/C#CCN(C)Cc1cccc2ccccc12 | 0.2 (≈ 0.686 µM) | > 100 | 1.6 (≈ 5.49 µM) | > 100 | 0.2 (≈ 0.686 µM) | – | – | – | – | – | – | – | – | – | –
CCCCC#C/C=C/CN(C)Cc1cccc2ccccc12 | 0.01 (≈ 0.0343 µM) | 0.4 (≈ 1.37 µM) | 0.01 (≈ 0.0343 µM) | 1.6 (≈ 5.49 µM) | 0.01 (≈ 0.0343 µM) | 15 | 100 (≈ 343 µM) | 100 (≈ 343 µM) | – | 100 | 100 | 83 | 83 | 0 | 100
CN(C/C=C/c1ccccc1)Cc1cccc2ccccc12 [NAFTIFINE] | 0.1 (≈ 0.348 µM) | 1.6 (≈ 5.57 µM) | 0.2 (≈ 0.696 µM) | 1.6 (≈ 5.57 µM) | 0.05 (≈ 0.174 µM) | – | – | – | – | – | 65 | 35 | – | – | –
CN(C/C=C/C#CC(C)(C)C)Cc1cccc2ccccc12 [TERBINAFINE] | 0.006 (≈ 0.0206 µM) | 0.4 (≈ 1.37 µM) | 0.006 (≈ 0.0206 µM) | 0.4 (≈ 1.37 µM) | 0.006 (≈ 0.0206 µM) | 100 | 0.8 (≈ 2.75 µM) | 25 (≈ 85.8 µM) | – | – | – | – | – | 98 | –
